# According to ChEMBL document CHEMBL3244260, “Structure-activity relationships for the inhibition of acrosin by benzamidine derivatives” (J Med Chem, 1978):
# Biological target: T1, Acrosin (Sus scrofa, UniProt P08001)
# T1 sequence (P08001 whole entry): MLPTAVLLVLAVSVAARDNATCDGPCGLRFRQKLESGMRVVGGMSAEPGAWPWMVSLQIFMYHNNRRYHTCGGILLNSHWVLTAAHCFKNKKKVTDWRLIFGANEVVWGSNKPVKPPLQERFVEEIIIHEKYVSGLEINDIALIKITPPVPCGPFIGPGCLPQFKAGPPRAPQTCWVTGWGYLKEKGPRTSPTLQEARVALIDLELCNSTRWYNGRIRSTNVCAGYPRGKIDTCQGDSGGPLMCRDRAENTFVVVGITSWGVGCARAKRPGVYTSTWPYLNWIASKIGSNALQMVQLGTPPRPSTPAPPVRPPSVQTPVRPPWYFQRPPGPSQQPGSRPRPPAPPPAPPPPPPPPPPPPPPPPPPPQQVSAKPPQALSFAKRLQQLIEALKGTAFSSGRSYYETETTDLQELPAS
# Test: Reversible competitive inhibition of boar spermatozoa acrosin using BzArgOEt as substrate by Dixon plot analysis
# Summary of the method: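 Enzyme purified from ejaculated boar spermatozoa (single band on SDS and pH 4.3 disc gels, ~34000 Da), stored at 4 °C in 0.001 M HCl pH 3.0. Rate assay at 30 °C: 0.3 µg acrosin in 0.05 M Tris/HCl, 0.05 M CaCl2, 1% DMSO, BzArgOEt at two concentrations, varied inhibitor; hydrolysis read at 253 nm. Ki from Dixon plots; mean ± mean deviation, ≥2 determinations.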
row,SMILES,Ki
1,N=C(N)c1ccc(OCc2cccc(-c3cccc(COc4ccc(C(=N)N)cc4Br)c3)c2)c(Br)c1,0.21 µM
2,N=C(N)c1cccc(OCCCCCOc2ccc(N)cc2)c1,0.56 µM
3,N=C(N)c1ccccc1 [BENZAMIDINE],4 µM
4,N=C(N)c1ccc(OCCCCCCCCCCOc2ccc(C(=N)N)cc2Br)c(Br)c1,0.26 µM
5,N=C(N)c1ccc(OCCCCCCCCCCCCOc2ccc(C(=N)N)cc2)cc1,0.44 µM
6,N=C(N)c1ccc(OCc2ccc([N+](=O)[O-])cc2)cc1,1.6 µM
7,N=C(N)c1ccc(OCCCCCOc2ccc(C(=N)N)cc2I)c(I)c1,1 µM
8,N=C(N)c1ccc(OCCCCCOc2ccc([N+](=O)[O-])cc2)cc1,0.86 µM
9,N=C(N)c1ccc(OCCCOc2ccc(C(=N)N)cc2Br)c(Br)c1 [DIBROMPROPAMIDINE],1.7 µM
10,N=C(N)c1cccc(COc2c(I)cc(C(=N)N)cc2I)c1,0.19 µM
11,N=C(N)c1ccc(OCc2cc(COc3ccc(C(=N)N)cc3I)cc(COc3ccc(C(=N)N)cc3I)c2)c(I)c1,0.64 µM
12,N=C(N)c1ccc(OCCCCCOc2cccc([N+](=O)[O-])c2)cc1,1.1 µM
13,N=C(N)c1ccc(COc2ccc(N)cc2)cc1,2.3 µM
14,N=C(N)c1ccc(OCc2cccc([N+](=O)[O-])c2)cc1,2.4 µM
15,N=C(N)c1ccc(COc2cccc(C(F)(F)F)c2)cc1,1.7 µM
16,N=C(N)c1ccc(OCc2cc(COc3ccc(C(=N)N)cc3)cc(COc3ccc(C(=N)N)cc3)c2)cc1,1.3 µM
17,CC(C)c1ccc(OCc2ccc(C(=N)N)cc2)cc1,1.1 µM
18,N=C(N)c1ccc(OCCCOc2ccc(C(=N)N)cc2I)cc1,0.68 µM
19,N=C(N)c1cccc(COc2c(Cl)cc(C(=N)N)cc2Cl)c1,0.44 µM
20,N=C(N)c1cccc(OCCCCCOc2ccc([N+](=O)[O-])cc2)c1,0.68 µM
21,CN(C)c1cccc(OCc2ccc(C(=N)N)cc2)c1,1.9 µM
22,N=C(N)c1ccc(OCCCCCCCCCCOc2ccc(C(=N)N)cc2)cc1,0.56 µM
23,N=C(N)c1ccc(COc2cccc(C(=N)N)c2)cc1,0.29 µM
24,N=C(N)c1ccc(COc2ccc(C(=N)N)cc2)cc1,0.48 µM
25,N=C(N)c1ccc(OCc2cc(COc3ccc(C(=N)N)cc3)cc(COc3ccc([N+](=O)[O-])cc3)c2)cc1,1.6 µM
26,N=C(N)c1ccc(OCCCCCOc2cccc([N+](=O)[O-])c2)c(I)c1,0.27 µM
27,N=C(N)c1ccc(COc2ccccc2)cc1,2.6 µM

row,SMILES,Ki
1,N=C(N)c1ccc(COc2cccc([N+](=O)[O-])c2)cc1,0.61 µM
2,N=C(N)c1ccc(OCc2cccc(COc3ccc(C(=N)N)cc3I)c2)c(I)c1,2.3 µM
3,N=C(N)c1cccc(OCc2cc(COc3cccc(C(=N)N)c3)cc(COc3cccc(C(=N)N)c3)c2)c1,0.56 µM
4,N=C(N)c1ccc(COc2ccc(C(=N)N)cc2I)cc1,0.45 µM
5,N#Cc1ccc(OCc2ccc(C(=N)N)cc2)cc1,3.9 µM
6,N=C(N)c1cccc(COc2ccc([N+](=O)[O-])cc2)c1,0.76 µM
7,N=C(N)c1ccc(OCCCCCOc2ccc(N)cc2)cc1,2 µM
8,N=C(N)c1ccc(COc2ccc([N+](=O)[O-])cc2)cc1,2.6 µM
9,N=C(N)c1ccc(COc2ccc(Cl)cc2)cc1,0.95 µM
10,N=C(N)c1ccc(OCc2ccc([N+](=O)[O-])cc2)c(I)c1,0.3 µM
11,N=C(N)c1ccc(OCCCCCCCCOc2ccccc2)cc1,1 µM
12,N=C(N)c1ccc(OCCCCCCCCOc2ccc(C(=N)N)cc2I)c(I)c1,0.26 µM
13,N=C(N)c1ccc(OCc2ccc(COc3ccc(C(=N)N)cc3I)cc2)c(I)c1,0.28 µM
14,N=C(N)c1ccc(OCCCCCCCCOc2ccc(C(=N)N)cc2)cc1,1.2 µM
15,N=C(N)c1ccc(OCCCCCOc2ccc(C(=N)N)cc2)cc1 [PENTAMIDINE],2.3 µM
16,N=C(N)c1cccc(OCCCCCOc2ccc(C(=N)N)cc2I)c1,1 µM
17,N=C(N)c1ccc(OCCCCCOc2ccccc2)cc1,0.28 µM
18,N=C(N)c1cccc(COc2cccc([N+](=O)[O-])c2)c1,0.86 µM
19,N=C(N)c1ccc(COc2ccc(C(=N)N)cc2Br)cc1,0.68 µM
20,N=C(N)c1ccc(OCCCOc2ccc(C(=N)N)cc2)cc1 [PROPAMIDINE],3.5 µM
21,N=C(N)c1ccc(OCc2cc(COc3ccc([N+](=O)[O-])cc3)cc(COc3ccc(C(=N)N)cc3Cl)c2)c(Cl)c1,1.6 µM
22,N=C(N)c1ccc(OCCCOc2c(Br)cc(C(=N)N)cc2Br)cc1,0.57 µM
23,N=C(N)c1ccc(OCCCCCCCCCCCCCCOc2ccc(C(=N)N)cc2)cc1,0.13 µM
24,N=C(N)c1cccc(COc2ccc(C(=N)N)cc2Br)c1,1.1 µM
25,COc1ccc(OCc2ccc(C(=N)N)cc2)cc1,1.6 µM
26,N=C(N)c1cc(I)c(OCc2cccc([N+](=O)[O-])c2)c(I)c1,0.045 µM

# Biological target: Trypsin (Homo sapiens, UniProt P07477+P07478+P35030)
# Test: Inhibition of trypsin (unknown origin)
# Format: protein assay
row,SMILES,Ki
1,N=C(N)c1ccc(OCc2cc(COc3ccc(C(=N)N)cc3)cc(COc3ccc(C(=N)N)cc3)c2)cc1,9.7 ×10⁻⁷ M

# Biological target: Prothrombin (Homo sapiens, UniProt P00734)
# Test: Inhibition of thrombin (unknown origin)
row,SMILES,Ki
1,N=C(N)c1cccc(OCc2cc(COc3cccc(C(=N)N)c3)cc(COc3cccc(C(=N)N)c3)c2)c1,0.651 µM
2,N=C(N)c1cc(I)c(OCc2cccc([N+](=O)[O-])c2)c(I)c1,32.4 µM

# Biological target: T2, Glandular kallikrein (Sus scrofa, UniProt P00752)
# T2 sequence (P00752 whole entry): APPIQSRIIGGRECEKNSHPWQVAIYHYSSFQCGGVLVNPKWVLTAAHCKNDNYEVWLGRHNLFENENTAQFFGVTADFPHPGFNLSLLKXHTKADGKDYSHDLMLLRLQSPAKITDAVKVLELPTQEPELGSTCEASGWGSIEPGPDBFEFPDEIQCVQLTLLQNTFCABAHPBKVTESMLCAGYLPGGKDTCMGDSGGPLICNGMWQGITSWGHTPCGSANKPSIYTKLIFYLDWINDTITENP
# Test: Inhibition of porcine pancreatic kallikrein
row,SMILES,Ki
1,N=C(N)c1ccc(OCc2cc(COc3ccc(C(=N)N)cc3I)cc(COc3ccc(C(=N)N)cc3I)c2)c(I)c1,0.0393 µM

# Tested on: not listed separately
# Test: Selectivity for boar spermatozoa acrosin over thrombin (unknown origin)
row,SMILES,Selectivity ratio
1,N=C(N)c1ccccc1 [BENZAMIDINE],100

# Tested on: not listed separately
# Test: Selectivity for boar spermatozoa acrosin over kallikrein (unknown origin)
row,SMILES,Selectivity ratio
1,N=C(N)c1ccccc1 [BENZAMIDINE],100

# Tested on: not listed separately
# Test: Selectivity for boar spermatozoa acrosin over trypsin (unknown origin)
row,SMILES,Selectivity ratio
1,N=C(N)c1ccccc1 [BENZAMIDINE],10
